Drawing on the array DNA melting data of Ke et al. (doi:10.1101/2024.01.08.574731), this text covers folding enthalpy and Tm for 37 sequences.

Data set [1] in a line: folding enthalpy; higher = less favourable; fluorescence melt of hairpins on a sequencing array, two-state fit. The conditions noted are these: sodium 0.088 M. An outline of the steps:
(§1)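 Folding enthalpy and melting temperature were estimated with bootstrapped two-state fits and combined across four replicates by inverse-variance weighting, with fitted temperatures raised by 9.35 °C to match UV melts. The data were Cy3 fluorescence of library hairpins, with annealed Cy3 and quencher oligos, on a sequenced MiSeq flow cell in 50 mM Na-HEPES pH 8.0, 25 mM NaCl, imaged in 2.5 °C steps up to 60 °C and normalised to pre-quench Cy3 and control constructs.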

Data set [2] is described as follows: melting temperature; fluorescence melt of hairpins on a sequencing array, two-state fit, raised by 9.35 °C to match UV melts. The conditions noted are these: sodium 0.088 M. An outline of the steps: as §1

Consider GCAACGCGAAAGCATTGC ((((.((....)).)))), for which, in data set [1], the folding enthalpy was -27.3 kcal/mol. In addition, in data set [2], the Tm is 59.7 °C.
For the sequence GCAACGCGAAAGCGAAGC ((..(((....)))..)), the folding enthalpy in data set [1] is -12.9 kcal/mol. For the same sequence, the Tm in data set [2] came out at 44.9 °C.
For GCAACGCGAAAGCGCTGC (((.(((....))).))), the folding enthalpy in data set [1] was -37.9 kcal/mol. For the same sequence, the Tm in data set [2] was found to be 57.8 °C.
As for GCAACGCGAAAGCGGAGC ((..(((....)))..)), in data set [1], the folding enthalpy was -24.5 kcal/mol. The Tm in data set [2] worked out at 63.9 °C.
In the same order, the values of GCAACGCGAAAGCGGCGC ((..(((....)))..)) are -26.6 kcal/mol and 66.7 °C.
For GCAACGCGAAAGCGTAGC ((.((((....)))).)), in that order: -17.6 kcal/mol and 61.9 °C.
For GCAACGCGAAAGCTTTGC ((((.((....)).)))), in that order: -27.4 kcal/mol and 55.5 °C.
With GCAACGGAAACGTTGC ((((((....)))))), in data set [1], the folding enthalpy is -32.6 kcal/mol. Further, in data set [2], the Tm worked out at 68.3 °C.
On to GCAACGGGAAACCGCTAC (.(.(((....))).).), for which, in data set [1], the folding enthalpy is -9.4 kcal/mol. Besides, the Tm in data set [2] worked out at 28.3 °C.
Take GCAACGGGAAACCGTCAC (..((((....))))..): the folding enthalpy in data set [1] was -11.2 kcal/mol. In addition, in data set [2], the Tm was found to be 27.1 °C.
For the sequence GCAACGGGAAACTGTTGC (((((.(....).))))), the folding enthalpy in data set [1] was -40.8 kcal/mol. For the same sequence, in data set [2], the Tm amounted to 55.6 °C.
For GCAACTCGAAAGAGGTGC (((.(((....))).))), in that order: -40.6 kcal/mol and 65.5 °C.
For GCAACTGGAAACAGTTAC (.(((((....))))).), the folding enthalpy in data set [1] is -14.5 kcal/mol. For the same sequence, the Tm in data set [2] was found to be 36.3 °C.
With GCAAGACCGAAAGGTTGC (((..(((....)))))), the folding enthalpy in data set [1] is -22.6 kcal/mol. The Tm in data set [2] was 48.2 °C.
For GCAAGACGAAAGTCTGC (((.(((....)))))), in that order: -26.7 kcal/mol and 57.7 °C.
For GCAAGATCGAAAGATTGC (((..(((....)))))), in that order: -21.3 kcal/mol and 38 °C.
In the same order, the values of GCAAGCCGAAAGGCATGC (((.(((....))).))) are -24.9 kcal/mol and 64 °C.
On to GCAAGCGAAAGCTCTTGC ((((((....)))..))), for which, in data set [1], the folding enthalpy is -16.1 kcal/mol. Further, the Tm in data set [2] turned out to be 43.6 °C.
Turning to GCAAGCGAAAGCTTTGC ((((((....))).))), in data set [1], the folding enthalpy is -21 kcal/mol. The Tm in data set [2] stood at 53.7 °C.
Turning to GCAAGCGGAAACACTTGC (((((.(....).))))), the folding enthalpy in data set [1] was -46.6 kcal/mol. In addition, the Tm in data set [2] turned out to be 48.3 °C.
In the case of GCAAGCGGAAACGCTCAC (..((((....))))..), the folding enthalpy in data set [1] is -9.17 kcal/mol. Further, the Tm in data set [2] worked out at 30.5 °C.
In the same order, the values of GCAAGCGGAAACGCTTAC (.(((((....))))).) are -13.4 kcal/mol and 41.2 °C.
Take GCAAGGAAACTTGC (((((....))))): in data set [1], the folding enthalpy was -26.6 kcal/mol. Also, the Tm in data set [2] stood at 53.3 °C.
GCAAGGCGAAAGCAATGC (((..((....))..))): the folding enthalpy in data set [1] was -16 kcal/mol. The Tm in data set [2] turned out to be 41.3 °C.
With GCAAGGCGAAAGCACTGC (((..((....))..))), the folding enthalpy in data set [1] was -19.7 kcal/mol. Also, the Tm in data set [2] came to 46.7 °C.
Take GCAAGGCGAAAGCATGGC ((.(.((....)).).)): the folding enthalpy in data set [1] was -18 kcal/mol. Also, the Tm in data set [2] was found to be 47.8 °C.
In the case of GCAAGGCGAAAGCCAAGC ((..(((....)))..)), in data set [1], the folding enthalpy was -13.8 kcal/mol. The Tm in data set [2] worked out at 50.1 °C.
For GCAAGGCGAAAGCCACGC ((..(((....)))..)), in that order: -14.6 kcal/mol and 47.1 °C.
In the same order, the values of GCAAGGCGAAAGCCGGGC ((..(((....)))..)) are -20.9 kcal/mol and 65.5 °C.
In the case of GCAAGGCGAAAGCGATGC (((..((....))..))), the folding enthalpy in data set [1] is -11.4 kcal/mol. The Tm in data set [2] was 53.4 °C.
GCAAGGCGAAAGCGCTGC (((..((....))..))): the folding enthalpy in data set [1] is -17.3 kcal/mol. For the same sequence, the Tm in data set [2] was 50.2 °C.
For GCAAGGCGAAAGCGTGGC ((.(.((....)).).)), in that order: -20.2 kcal/mol and 46.9 °C.
With GCAAGGGGAAACCCTTGC (((((((....))))))), the folding enthalpy in data set [1] is -38.3 kcal/mol. Besides, the Tm in data set [2] is 68.3 °C.
For GCAAGGTCGAAAGACTGC (((..(((....)))))), in that order: -19.1 kcal/mol and 40.5 °C.
On to GCAAGTCGAAAGACGTGC (((.(((....))).))), for which, in data set [1], the folding enthalpy was -39.8 kcal/mol. For the same sequence, the Tm in data set [2] came to 55.8 °C.
For GCAATAACGAAAGTTTGC (((..(((....)))))), in that order: -26 kcal/mol and 41.3 °C.
In the case of GCAATACCGAAAGGTTGC (((..(((....)))))), in data set [1], the folding enthalpy was -21.6 kcal/mol. Besides, the Tm in data set [2] worked out at 45.5 °C.
